# Compound activity as filed in PubChem BioAssay.
# Compounds with a hit are over-represented: about 2.5% of the library has one in this group of screens.
# ABCG2 block – ABCG2 efflux pump inhibitors, primary screen, multiplex with ABCB1, IgMXP3 cells, flow cytometry | Broad substrate specificity ATP-binding cassette transporter ABCG2 (Homo sapiens), Q9UNQ0 | 190,000 tested, 0.1% active | inhibition, % at 6.6 µM | JC-1 efflux;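 active = inhibition above 80%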;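 also: 0% = DMSO and 100% = nicardipine control wells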
#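 Test system: ABCG2 IgMXP3 and barcoded ABCB1 CCRF-Adr cell mix; Schedule: cells with compound and JC-1, 10 min at 25 °C, rotating, no wash; Technique: flow cytometry of retained JC-1 fluorescence; Measure: % inhibition of efflux relative to nicardipine and DMSO; Controls: nicardipine high and DMSO low controls.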
# MEKK2wt PB1 HTS – modulators of MEK5 binding to wildtype MEKK2, primary screen, biochemical, multiplex bead flow cytometry, Alexa488-MEK5; Alexa488-MEK5 binding to MEKK2 WT; actives lie on both sides; 290,000 tested, 1.1% active; binding response (% of control), % at 10 µM; Mitogen-activated protein kinase kinase kinase 2 (Homo sapiens), Q9Y2U5; in the data active = binding response below about 67% or above about 130%
# MEKK3 PB1 HTS – modulators of MEKK3-MEK5 PB1 binding, primary screen, biochemical, wildtype MEKK3, multiplex bead flow cytometry, Alexa488-MEK5; 290,000 tested, 1.4% active; binding response (% of control), % at 10 µM; AID 1529, 2009; Mitogen-activated protein kinase kinase kinase 3 (Homo sapiens), Q99759; bead-based flow cytometry, Alexa488-MEK5 binding to MEKK3; actives lie on both sides; 0 = blocked by unlabeled MEK5, 100 = vehicle;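 active = binding response more than 3 SD above or below the average of its plate-row segment, actives on both sides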;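 also: Alexa488 bead fluorescence after subtracting the streptavidin-only scavenger bead signal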
# Target sequence (Q99759 whole entry, looked up): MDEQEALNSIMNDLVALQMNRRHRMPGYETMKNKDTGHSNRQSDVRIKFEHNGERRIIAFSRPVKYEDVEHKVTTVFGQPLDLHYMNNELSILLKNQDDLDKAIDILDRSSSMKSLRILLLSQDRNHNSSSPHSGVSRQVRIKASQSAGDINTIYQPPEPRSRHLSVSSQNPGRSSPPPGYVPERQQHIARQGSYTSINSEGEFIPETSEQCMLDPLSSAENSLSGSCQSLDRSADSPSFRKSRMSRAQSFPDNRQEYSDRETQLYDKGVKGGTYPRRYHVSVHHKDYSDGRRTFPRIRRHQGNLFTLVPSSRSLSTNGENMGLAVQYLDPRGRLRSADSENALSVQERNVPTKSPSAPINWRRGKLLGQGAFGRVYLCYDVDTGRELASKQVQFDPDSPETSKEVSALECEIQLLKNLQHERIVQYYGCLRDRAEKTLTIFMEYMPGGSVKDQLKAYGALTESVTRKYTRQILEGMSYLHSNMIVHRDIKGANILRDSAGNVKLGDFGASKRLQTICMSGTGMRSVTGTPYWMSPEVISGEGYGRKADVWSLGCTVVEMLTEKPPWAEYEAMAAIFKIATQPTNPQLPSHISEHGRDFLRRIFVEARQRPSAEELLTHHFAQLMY
# Efflux pump mplx – inhibitors of Candida efflux pumps in yeast, primary screen, S. cerevisiae, Nile Red, multiplex | 330,000 tested, 0.44% active | S. cerevisiae Candida pump triplex | inhibition, % at 10 µM;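 active = plate passing quality check with inhibition over a set limit, or well fluorescence over plate mean plus 4 SD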;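 also: Nile Red retained in pooled yeast measured as flow cytometry median fluorescence; 0% = buffer negative control and 100% = Enniatin B positive control; higher means more Nile Red kept so more efflux inhibition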
# MEKK2 mut-MEK5 – MEK5 binding signal on mutant MEKK2 PB1, primary screen, biochemical, multiplex bead flow cytometry, Alexa488-MEK5; percent response, % at 10 µM; Alexa488-MEK5 binding to MEKK2 mutant; 290,000 tested, 0.35% active; in the data active = percent response above about 24%, passing the limit was not always enough
# ABCB1 block – ABCB1 efflux pump inhibitors, primary screen, cell-based, multiplex, flow cytometry, ABCG2 counter-screen | ATP-dependent translocase ABCB1 (Homo sapiens), P08183 | CCRF-Adr cells, JC-1 efflux | inhibition, % at 6.6 µM | 190,000 tested, 0.067% active; in the data active = inhibition above about 40%;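 also: 0% = vehicle and 100% = reference inhibitor; higher value means more JC-1 retained so stronger ABCB1 efflux block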
# MEKK2wt confirm – modulators of MEK5 binding to wildtype MEKK2, confirmation, biochemical, single concentration, multiplex bead flow cytometry | Alexa488-MEK5 binding to MEKK2 WT; actives lie on both sides | binding response (% of control), % at 10 µM | 5,900 tested, 2.4% active | shares compounds with MEKK3 PB1 HTS | AID 1892, 2009; in the data active = binding response below about 16% or above about 210%; inactive = in between
# MEKK2mut confirm – mutant MEKK2 PB1-MEK5 binding signal retest – biochemical, single concentration, multiplex bead flow cytometry, confirmation | shares compounds with MEKK3 PB1 HTS | Alexa488-MEK5 binding to MEKK2 mutant | percent response, % at 10 µM | 5,900 tested, 2% active | AID 1893, 2009; in the data active = percent response mostly above about 71%, no sharp cut-off; inactive = mostly below about 38%;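 also: higher means compound restores mutant binding toward wildtype level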
# MEKK3-MEK5 inh – MEKK3 wild-type PB1 binding to MEK5, inhibitors, confirmation, biochemical, bead multiplex flow cytometry, single concentration, wildtype | shares compounds with MEKK3 PB1 HTS | Alexa488-MEK5 binding to MEKK3; active compounds read low | binding response (% of control), % at 10 µM | 5,900 tested, 1.8% active | AID 1894, 2009;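 active = binding response below 72% of control, or above a set upper limit, though filed actives all read lower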;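 also: 100% = DMSO only wells and 0% = binding blocked by excess unlabeled MEK5; lower values mean stronger disruption of MEK5 binding to MEKK3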
# Active calls of the source: *; x = not tested or not shown; + = active, no number; [ ] = remark or other dose.
SMILES,ABCG2 block,MEKK2wt PB1 HTS,MEKK3 PB1 HTS,Efflux pump mplx,MEKK2 mut-MEK5,ABCB1 block,MEKK2wt confirm,MEKK2mut confirm,MEKK3-MEK5 inh
CC(=O)c1ccc2c(c1)N(CCCN1CCC(CCO)CC1)c1ccccc1S2,x,x,x,0,x,x,x,x,x
Cc1cccc(CN2C(=O)/C(=C\c3ccc(C(=O)NCCN4CCOCC4)cc3)Sc3ccccc32)c1,x,130,107,0,9,x,x,x,x
CCCNC(=O)c1ccc(N2CCC3(CC2)CC(c2ccccc2)=NO3)c(NC(=O)c2ccccc2)c1,x,91,98,0,-9,x,x,x,x
O=C(COC(=O)C1CC(=O)N(c2ccc3c(c2)OCCO3)C1)NC1CCCc2ccccc21 (stereo not drawn),-5,100,101,0,0,-5,x,x,x
COc1ccc(CNC(=O)C(=O)NCC2OCCN2S(=O)(=O)c2ccc3c(c2)OCCO3)cc1 (stereo not drawn),5,100,95,0,6,1,x,x,x
COc1cc(O)c(C(CC(=O)N2CCCC(C)C2)c2ccc(N(C)C)cc2)c(OC)c1 (stereo not drawn),x,158*,127,0,2,x,103,0,101
O=C1Nc2ccc([N+](=O)[O-])cc2OC1CCN1CCN(Cc2ccc3c(c2)OCO3)CC1 (stereo not drawn),10,78,79,0,-8,0,x,x,x
N=c1n(Cc2ccc(Cl)cc2)c2ccccc2n1CC(O)COc1ccccc1 (stereo not drawn),2,142*,86,0,3,1,149,47,105
COc1ccc(C(=O)N(CC2CCCO2)C(C(=O)NCCC(C)C)c2ccc(C)cc2)cc1OC (stereo not drawn),2,111,132*,1,2,2,90,1,94
CCN(CC)C(=O)C(=O)Nc1ccc(F)c(Cl)c1,5,88,75*[inhibitor],0,-7,1,103,-1,102
COc1cc(C(=O)OCC2CC(c3ccccc3)=NO2)cc(OC)c1OC (stereo not drawn),10,93,101,0,280*,2,100,0,104
O=c1[nH]c(=S)[nH]c2sc3c(c12)CCCCCC3,x,106,105,0,8,x,x,x,x
Cc1ccc(-n2nc(C)c3c(C)c(CCC(=O)Nc4ccc(CN5CCCC5)cc4)c(C)nc32)cc1,x,191*,108,0,34,x,177,30,106
COc1cc(CN2CCC(CO)(Cc3cccc(C(F)(F)F)c3)CC2)ccc1F,x,69,42*[inhibitor],0,-23,x,122,7,102
O=C(C(=O)N1CCc2ccccc2C1)c1cn(CC(=O)N2CCCC2)c2ccccc12,0,110,131*,0,2,0,101,2,103
O=C(/C=C/c1ccco1)Nc1ccc(-c2nc3ccccc3[nH]2)cc1,-2,47*[inhibitor],35*[inhibitor],0,-5,-1,76,-18,79
O=S(=O)(NCc1ccco1)c1cccc(S(=O)(=O)N2CCOCC2)c1,1,2.0*[inhibitor],2.0*[inhibitor],0,-31,1,97,-3,97
COc1ccc(NS(=O)(=O)c2ccc(C(=O)N3CCCCCC3)cc2)cc1,x,x,x,0,x,x,x,x,x
Cc1csc(NC(=O)CCn2c(=O)sc3ccccc32)n1,1,81,70*[inhibitor],0,-7,0,100,2,102
O=C(CCC(NC(=O)OCc1ccccc1)C(=O)OCC(=O)N1CCCCC1)OCC(=O)N1CCCCC1 (stereo not drawn),6,84,86,0,-4,0,x,x,x
CCCC(=O)NCn1nnc(-c2ccc(Cl)cc2)n1,5,94,221*,x,+,1,102,1,103
Cc1cccc(C(=O)N/N=C/c2cc(Br)c(Br)o2)c1,-5,105,105,1,2,-1,x,x,x
Cc1ccc(C)c(-c2nc3ccc(N)cc3[nH]2)c1,-1,33*[inhibitor],108,0,13,0,104,7,105
CC(C)c1ccc(S(=O)(=O)N2CCN(C(=O)C3CCCCC3)CC2)cc1,x,97,99,0,-1,x,x,x,x
Cc1nc(-c2cccc(NC(=O)c3ccc(-n4cccn4)cc3)c2)cs1,x,x,x,0,x,x,x,x,x
SMILES,ABCG2 block,MEKK2wt PB1 HTS,MEKK3 PB1 HTS,Efflux pump mplx,MEKK2 mut-MEK5,ABCB1 block,MEKK2wt confirm,MEKK2mut confirm,MEKK3-MEK5 inh
CN1C(=O)N(C)C2(c3ccccc3)N(C)C(=O)NC12c1ccccc1 (stereo not drawn),1,50,35*[inhibitor],0,-17,0,101,6,101
Cc1c(/C=C2\SC(=O)N(CC(=O)Nc3ccc4c(c3)OCO4)C2=O)c2ccccc2n1C,-1,-2.0*[inhibitor],2.0*[inhibitor],0,-21,0,97,-2,99
CCCCn1c(SCC(=O)N(C)C)nnc1-c1ccncc1,3,96,98,0,-3,1,x,x,x
COc1ccc(/C=N\NC(=O)CCc2c(C)n[nH]c2C)c(OC)c1OC,2,109,134*,0,2,1,111,3,100
Cc1ccc([N+](=O)[O-])cc1NCC(=O)NN,5,94,102,0,-2,0,x,x,x
N=C1C(=O)OCC1c1ccccc1NC(=O)CN1CCOCC1 (stereo not drawn),0,102,97,0,-2,0,x,x,x
O=C(/C=C/c1ccccc1)NC1CC2CCC1C2 (stereo not drawn),9,100,99,0,-2,0,x,x,x
CC(C)CCNC(=O)C1CC(c2ccccc2[N+](=O)[O-])=NO1 (stereo not drawn),x,103,105,0,1,x,x,x,x
COc1cc(/C=N/NC(=O)C2CCN(CC(O)COCc3ccccc3)CC2)ccc1O (stereo not drawn),0,99,101,0,0,0,x,x,x
